Experimental data as given in ChEMBL document CHEMBL1157864, “Synthesis of some novel 2-substituted-5-[isopropylthiazole] clubbed 1,2,4-triazole and 1,3,4-oxadiazoles as potential antimicrobial and antitubercular agents” (Eur J Med Chem, 2010).
In brackets after ≈: the same amount, converted by molar mass.

Key:
Assay type in all cases: functional
[1] = test system: Staphylococcus aureus; assay: Antimicrobial activity against Staphylococcus aureus ATCC 11632 after 24 hrs by broth microdilution assay; details: ATCC 11632, 24 h
How it was run: (§1)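 Broth dilution MIC. Stock is 10 mg compound in 1 mL DMSO, serially diluted in Mueller–Hinton broth for bacteria or Sabouraud liquid medium for yeasts and mould. Tubes are inoculated at 10⁵ cfu/mL and incubated at 37 °C for 24 h. Controls are medium alone and medium with DMSO at matching dilutions. MIC is the lowest concentration giving complete growth inhibition.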

[2] = test system: Enterococcus faecalis; assay: Antimicrobial activity against Streptococcus faecalis ATCC 14506 after 24 hrs by broth microdilution assay; details: ATCC 14506, 24 h; how it was run: as §1
[3] = test system: Bacillus subtilis; assay: Antimicrobial activity against Bacillus subtilis ATCC 60511 after 24 hrs by broth microdilution assay; details: ATCC 60511, 24 h; how it was run: as §1
[4] = test system: Klebsiella pneumoniae; assay: Antimicrobial activity against Klebsiella pneumoniae ATCC 10031 after 24 hrs by broth microdilution assay; details: ATCC 10031, 24 h; how it was run: as §1
[5] = test system: Escherichia coli; assay: Antimicrobial activity against Escherichia coli ATCC 10536 after 24 hrs by broth microdilution assay; details: ATCC 10536, 24 h; how it was run: as §1
[6] = test system: Pseudomonas aeruginosa; assay: Antimicrobial activity against Pseudomonas aeruginosa ATCC 10145 after 24 hrs by broth microdilution assay; details: ATCC 10145, 24 h; how it was run: as §1
[7] = test system: Saccharomyces cerevisiae; assay: Antimicrobial activity against Saccharomyces cerevisiae ATCC 9763 after 24 hrs by broth microdilution assay; details: ATCC 9763, 24 h; how it was run: as §1
[8] = test system: Candida tropicalis; assay: Antimicrobial activity against Candida tropicalis ATCC 1369 after 24 hrs by broth microdilution assay; details: ATCC 1369, 24 h; how it was run: as §1
[9] = test system: Aspergillus niger; assay: Antimicrobial activity against Aspergillus niger ATCC 6275 after 24 hrs by broth microdilution assay; details: ATCC 6275, 24 h; how it was run: as §1
[10] = test system: Mycobacterium tuberculosis; assay: Antimycobacterial activity against Mycobacterium tuberculosis H37Rv after 21 days by broth dilution assay; details: 504 h
How it was run: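 Middlebrook 7H9 broth with 10% albumin-dextrose-catalase and 0.2% glycerol; frozen culture thawed, diluted to 10⁵ cfu/mL and used as inoculum. Compounds taken up in DMSO and diluted twice in broth, 1.3% DMSO final. Incubated at 37 °C. Growth judged by eye against drug-free and inoculum-free controls and isoniazid. MIC is the lowest concentration inhibiting ≥99% of the starting population.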

Structure (SMILES)	MIC [1] [µg/mL]	MIC [2] [µg/mL]	MIC [3] [µg/mL]	MIC [4] [µg/mL]	MIC [5] [µg/mL]	MIC [6] [µg/mL]	MIC [7] [µg/mL]	MIC [8] [µg/mL]	MIC [9] [µg/mL]	MIC [10] [µg/mL]
CC(C)c1csc(-c2nnc(S)n2/N=C/c2ccc(Br)cc2)n1	62.5 (≈ 153 µM)	125 (≈ 306 µM)	125 (≈ 306 µM)	125 (≈ 306 µM)	62.5 (≈ 153 µM)	62.5 (≈ 153 µM)	125 (≈ 306 µM)	62.5 (≈ 153 µM)	62.5 (≈ 153 µM)	125 (≈ 306 µM)
COc1cc(/C=N/n2c(S)nnc2-c2nc(C(C)C)cs2)cc(OC)c1OC	125 (≈ 298 µM)	62.5 (≈ 149 µM)	125 (≈ 298 µM)	62.5 (≈ 149 µM)	62.5 (≈ 149 µM)	125 (≈ 298 µM)	62.5 (≈ 149 µM)	125 (≈ 298 µM)	62.5 (≈ 149 µM)	125 (≈ 298 µM)
Cc1ccc(-c2nnc(-c3nc(C(C)C)cs3)o2)cc1	31.2 (≈ 110 µM)	16 (≈ 56.1 µM)	31.2 (≈ 110 µM)	125 (≈ 438 µM)	62.5 (≈ 219 µM)	125 (≈ 438 µM)	62.5 (≈ 219 µM)	125 (≈ 438 µM)	31.2 (≈ 110 µM)	16 (≈ 56.1 µM)
COc1ccc(-c2nnc(-c3nc(C(C)C)cs3)o2)cc1	31.2 (≈ 104 µM)	31.2 (≈ 104 µM)	31.2 (≈ 104 µM)	31.2 (≈ 104 µM)	16 (≈ 53.1 µM)	16 (≈ 53.1 µM)	31.2 (≈ 104 µM)	31.2 (≈ 104 µM)	31.2 (≈ 104 µM)	16 (≈ 53.1 µM)
CC(=O)N1N=C(c2nc(C(C)C)cs2)OC1(C)c1ccc(O)cc1 (stereo not given)	16 (≈ 46.3 µM)	31.2 (≈ 90.5 µM)	31.2 (≈ 90.5 µM)	16 (≈ 46.3 µM)	16 (≈ 46.3 µM)	62.5 (≈ 181 µM)	31.2 (≈ 90.5 µM)	31.2 (≈ 90.5 µM)	125 (≈ 362 µM)	62.5 (≈ 181 µM)
COc1ccc(C2(C)OC(c3nc(C(C)C)cs3)=NN2C(C)=O)cc1 (stereo not given)	31.2 (≈ 86.9 µM)	125 (≈ 348 µM)	31.2 (≈ 86.9 µM)	125 (≈ 348 µM)	125 (≈ 348 µM)	125 (≈ 348 µM)	4 (≈ 11.1 µM)	8 (≈ 22.3 µM)	8 (≈ 22.3 µM)	62.5 (≈ 174 µM)
CC(=O)N1N=C(c2nc(C(C)C)cs2)OC1(C)c1ccc([N+](=O)[O-])cc1 (stereo not given)	31.2 (≈ 83.5 µM)	62.5 (≈ 167 µM)	62.5 (≈ 167 µM)	62.5 (≈ 167 µM)	16 (≈ 42.7 µM)	31.2 (≈ 83.5 µM)	31.2 (≈ 83.5 µM)	62.5 (≈ 167 µM)	31.2 (≈ 83.5 µM)	125 (≈ 334 µM)
CC(C)c1csc(-c2nnc(-c3ccccc3)o2)n1	31.2 (≈ 115 µM)	16 (≈ 59 µM)	62.5 (≈ 230 µM)	250 (≈ 921 µM)	125 (≈ 461 µM)	62.5 (≈ 230 µM)	62.5 (≈ 230 µM)	125 (≈ 461 µM)	125 (≈ 461 µM)	31.2 (≈ 115 µM)
CC(C)c1csc(-c2nnc(-c3ccc(Cl)cc3)o2)n1	8 (≈ 26.2 µM)	8 (≈ 26.2 µM)	4 (≈ 13.1 µM)	125 (≈ 409 µM)	125 (≈ 409 µM)	125 (≈ 409 µM)	62.5 (≈ 204 µM)	125 (≈ 409 µM)	62.5 (≈ 204 µM)	4 (≈ 13.1 µM)
CC(=O)N1N=C(c2nc(C(C)C)cs2)OC1(C)c1ccc(Br)cc1 (stereo not given)	16 (≈ 39.2 µM)	16 (≈ 39.2 µM)	31.2 (≈ 76.5 µM)	16 (≈ 39.2 µM)	62.5 (≈ 153 µM)	16 (≈ 39.2 µM)	31.2 (≈ 76.5 µM)	31.2 (≈ 76.5 µM)	31.2 (≈ 76.5 µM)	125 (≈ 306 µM)
CC(=O)N1N=C(c2nc(C(C)C)cs2)OC1(C)c1ccc(C)cc1 (stereo not given)	125 (≈ 364 µM)	125 (≈ 364 µM)	16 (≈ 46.6 µM)	31.2 (≈ 91 µM)	16 (≈ 46.6 µM)	125 (≈ 364 µM)	16 (≈ 46.6 µM)	31.2 (≈ 91 µM)	31.2 (≈ 91 µM)	31.2 (≈ 91 µM)
CC(C)c1csc(-c2nnc(-c3ccc(O)cc3)o2)n1	62.5 (≈ 218 µM)	62.5 (≈ 218 µM)	31.2 (≈ 109 µM)	62.5 (≈ 218 µM)	62.5 (≈ 218 µM)	62.5 (≈ 218 µM)	62.5 (≈ 218 µM)	125 (≈ 435 µM)	125 (≈ 435 µM)	125 (≈ 435 µM)
CC(C)c1csc(-c2nnc(S)n2/N=C/c2ccc(N(C)C)cc2)n1	16 (≈ 43 µM)	125 (≈ 336 µM)	31.2 (≈ 83.9 µM)	16 (≈ 43 µM)	16 (≈ 43 µM)	16 (≈ 43 µM)	31.2 (≈ 83.9 µM)	125 (≈ 336 µM)	16 (≈ 43 µM)	125 (≈ 336 µM)
CC(C)c1csc(-c2nnc3sc(-c4ccc([N+](=O)[O-])cc4)nn23)n1	125 (≈ 336 µM)	125 (≈ 336 µM)	16 (≈ 43 µM)	16 (≈ 43 µM)	125 (≈ 336 µM)	31.2 (≈ 83.9 µM)	8 (≈ 21.5 µM)	8 (≈ 21.5 µM)	16 (≈ 43 µM)	31.2 (≈ 83.9 µM)
Cc1ccc(-c2nn3c(-c4nc(C(C)C)cs4)nnc3s2)cc1	125 (≈ 366 µM)	125 (≈ 366 µM)	62.5 (≈ 183 µM)	250 (≈ 732 µM)	125 (≈ 366 µM)	62.5 (≈ 183 µM)	250 (≈ 732 µM)	125 (≈ 366 µM)	125 (≈ 366 µM)	31.2 (≈ 91.5 µM)
